Measurements reported in ChEMBL document CHEMBL4732057, “Design, synthesis and biological evaluation of second-generation benzoylpiperidine derivatives as reversible monoacylglycerol lipase (MAGL) inhibitors” (Eur J Med Chem, 2021).
Calls of active or inactive are those of the source. No cut-off for these calls is given here.

Assays:
HCT-116 = experiment: Antiproliferative activity against human HCT116 cells as reduction in cell growth measured after 96 hrs by Celltiter-glo luminescent assay; type: functional, cell-based; conditions: HCT-116, 96 h
Outline: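 Cell lines kept at 37 °C, 5% CO2; 5 × 10^2 cells per well, compound added the day after seeding at 200 to 0.02 µM. Viability read after 96 h by CellTiter-Glo luminescence. IC50 from logistic dose-response curves, in triplicate; error bars are SD.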

[1] = biological target: T1, Monoglyceride lipase (Homo sapiens) (UniProt Q99685); experiment: Reversible inhibition of human recombinant MAGL using 4-nitrophenylacetate as substrate preincubated with enzyme for 0 to 60 mins followed by substrate addition by microplate reader assay; conditions: time 0-60 min
T1 sequence (whole entry): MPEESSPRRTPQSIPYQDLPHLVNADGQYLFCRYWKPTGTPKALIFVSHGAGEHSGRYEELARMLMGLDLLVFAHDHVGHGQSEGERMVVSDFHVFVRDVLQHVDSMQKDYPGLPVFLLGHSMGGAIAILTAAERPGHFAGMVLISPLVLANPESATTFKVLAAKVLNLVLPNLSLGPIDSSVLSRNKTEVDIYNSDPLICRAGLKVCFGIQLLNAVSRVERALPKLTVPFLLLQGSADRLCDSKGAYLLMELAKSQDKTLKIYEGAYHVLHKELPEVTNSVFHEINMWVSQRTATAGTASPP
Outline: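 MAGL (11 ng/well) preincubated with compound in DMSO for 0, 30 or 60 min. Reaction then started with 4-NPA 500 µM stock, same buffer and read-out as the main assay. IC50 at each time; triplicates of two independent experiments.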

[2] = biological target: T2, Fatty-acid amide hydrolase 1 (Homo sapiens) (UniProt O00519); experiment: Inhibition of FAAH in human U937 cells assessed as reduction in [3H]ethanolamine formation using [ethanolamine-1-3H]AEA as substrate at 10 uM incubated for 15 mins by liquid scintillation spectroscopy; type: cell-based; conditions: U-937
T2 sequence (whole entry): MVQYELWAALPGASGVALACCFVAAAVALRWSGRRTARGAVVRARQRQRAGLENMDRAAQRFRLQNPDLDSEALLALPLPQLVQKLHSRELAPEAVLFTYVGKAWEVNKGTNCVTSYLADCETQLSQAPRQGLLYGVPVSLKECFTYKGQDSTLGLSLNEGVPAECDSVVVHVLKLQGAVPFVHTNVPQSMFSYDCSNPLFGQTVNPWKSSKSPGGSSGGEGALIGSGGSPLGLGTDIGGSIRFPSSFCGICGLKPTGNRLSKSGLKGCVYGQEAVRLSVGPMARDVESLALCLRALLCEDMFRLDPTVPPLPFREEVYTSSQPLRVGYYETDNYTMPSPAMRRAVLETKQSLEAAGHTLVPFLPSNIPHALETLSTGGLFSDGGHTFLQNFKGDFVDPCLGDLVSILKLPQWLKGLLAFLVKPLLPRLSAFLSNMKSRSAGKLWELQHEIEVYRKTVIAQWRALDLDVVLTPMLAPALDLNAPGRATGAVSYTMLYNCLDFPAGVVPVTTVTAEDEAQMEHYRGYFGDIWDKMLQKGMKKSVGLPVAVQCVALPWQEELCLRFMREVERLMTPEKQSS
Outline: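 Intact U937 cells (1.0 × 10^6) in Tris-HCl 10 mM, EDTA 1 mM, 0.1% BSA, pH 8, given compound at 37 °C. Then 15 min at 37 °C with shaking. MAGL: 10 µM 2-OG plus 0.5 nM [3H]2-OG. FAAH: 1 µM AEA plus 2 nM [3H]AEA. Aqueous-phase tritium counted; three experiments in triplicate.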

[3] = biological target: T3, Monoacylglycerol lipase ABHD6 (Homo sapiens) (UniProt Q9BV23); experiment: Inhibition of human ABHD6 expressed in HEK293 cells using [3H]2-OG as substrate at 10 uM preincubated for 30 mins followed by substrate addition and measured after 5 mins by liquid scintillation spectroscopy; type: cell-based; conditions: time 35.0 min
T3 sequence (whole entry): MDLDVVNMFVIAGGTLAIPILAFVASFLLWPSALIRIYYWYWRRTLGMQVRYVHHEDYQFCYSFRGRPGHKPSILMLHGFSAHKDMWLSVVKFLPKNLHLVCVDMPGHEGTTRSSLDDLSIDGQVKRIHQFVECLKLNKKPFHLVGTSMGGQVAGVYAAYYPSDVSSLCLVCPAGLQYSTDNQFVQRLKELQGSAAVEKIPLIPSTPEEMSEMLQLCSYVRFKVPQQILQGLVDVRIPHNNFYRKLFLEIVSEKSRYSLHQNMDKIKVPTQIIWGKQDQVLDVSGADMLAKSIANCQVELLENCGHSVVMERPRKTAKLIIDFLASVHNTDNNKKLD
Outline: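 Homogenate (40 µg) of HEK293 cells stably transfected with human ABHD6 or ABHD12, preincubated with compound 30 min at 37 °C in […], 0.1% BSA, pH 7.6. 2-OG 10 µM added for 5 min at 37 °C. Stopped with CHCl3:MeOH; aqueous tritium counted; blanks and nontransfected HEK293 hydrolysis subtracted. Screening at 10 µM.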

[4] = biological target: T4, Monoglyceride lipase (Mus musculus) (UniProt O35678); experiment: Inhibition of MAGL in mouse brain membrane preincubated for 25 mins followed by TAMRA-FP labeling addition and measured after 5 mins by competitive ABPP based analysis; type: cell membranes; conditions: time 30.0 min
T4 sequence (whole entry): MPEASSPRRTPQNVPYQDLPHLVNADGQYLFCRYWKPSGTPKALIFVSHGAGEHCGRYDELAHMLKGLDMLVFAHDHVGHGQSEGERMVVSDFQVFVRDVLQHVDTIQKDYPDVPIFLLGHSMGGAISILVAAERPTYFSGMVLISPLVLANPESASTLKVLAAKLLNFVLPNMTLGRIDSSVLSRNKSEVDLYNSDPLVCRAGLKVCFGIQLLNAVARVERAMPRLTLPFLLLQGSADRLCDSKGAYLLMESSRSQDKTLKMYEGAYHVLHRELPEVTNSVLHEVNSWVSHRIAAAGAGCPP
Outline: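 Mouse brain membranes, 4 mg/mL in PBS, preincubated 25 min at 25 °C with compound at 10 µM or a range of concentrations. Labelled 5 min with TAMRA-FP at 125 nM final. Proteins resolved on 11% SDS-PAGE and scanned for fluorescence.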

Structure (SMILES) | IC50 (HCT-116) | inhibition [1] | inhibition [2] | inhibition [3] | inhibition [4]
O=C(c1ccc(Sc2ccccc2)cc1)C1CCN(C(=O)c2cc(O)c(F)cc2F)CC1 | 15 µM | Active | 22% | 18% | Dose-dependent effect
O=C(c1ccc(Cc2ccccc2)cc1)C1CCN(C(=O)c2cc(O)c(F)cc2F)CC1 | 5.3 µM | Active | 21% | 10% | Dose-dependent effect
O=C(c1ccc(Cc2ccccc2)cc1)C1CCN(C(=O)c2cc(O)ccc2F)CC1 | 17 µM | Active | < 10% | 21% | Dose-dependent effect
O=C(c1ccc(Sc2ccccc2)cc1)C1CCN(C(=O)c2cc(O)ccc2F)CC1 | 5.1 µM | Active | < 10% | 40% | Dose-dependent effect
